# Measurements from different studies.
# Compare with care: the assays were run in different laboratories.
# Organism: Candida albicans
# Observed: microbial growth
Structure (SMILES),assay,system,conditions,quantity,result
O=C1C(Br)=C(Br)C(=O)c2ccccc21,broth dilution,ATCC60193,24 h,MIC,3.12 µg/mL
O=C(C=Cc1ccc(O)c(O)c1)OCc1ccccc1,broth dilution,SC5314,,MIC,64 µg/mL
Clc1ccccc1C(c1ccccc1)(c1ccccc1)n1ccnc1,,MTCC183,,MIC,0.5 µg/mL
Nc1ccccc1OC(=O)C=Cc1ccc(O)c(O)c1,broth dilution,SC5314,,MIC,8 µg/mL
COC1=CC(=O)c2ccccc2C1=O,broth dilution,ATCC60193,24 h,MIC,25 µg/mL
N#Cc1c(-c2ccc(OCc3ccccc3)cc2)c(C(N)=S)c(N)n(N)c1=O,well diffusion,ATCC10231,500 µg/mL,inhibition zone,10 mm
CC1CCC(C(C)C)C(OC(=O)C=Cc2ccc(O)c(O)c2)C1 (centres unmarked),broth dilution,SC5314,,MIC,8 µg/mL
COc1ccc(C2c3c(C)nn(-c4ccccc4)c3NN2C(=O)c2ccncc2)cc1 (centres unmarked),,MTCC183,,MIC,16 µg/mL
CN(C)c1ccc(-c2c(C(N)=O)c(N)n(N)c(=O)c2C#N)cc1,well diffusion,ATCC10231,500 µg/mL,inhibition zone,12 mm
Cc1nn(-c2ccccc2)c2c1C(c1ccc(O)cc1)N(C(=O)c1ccncc1)N2 (centres unmarked),,MTCC183,,MIC,64 µg/mL
N#Cc1c(-c2ccc(OCc3ccccc3)cc2)c(C(N)=O)c(N)n(N)c1=O,well diffusion,ATCC10231,500 µg/mL,inhibition zone,10 mm
Cc1nn(-c2ccccc2)c2c1C(c1ccc([N+](=O)[O-])cc1)N(C(=O)c1ccncc1)N2 (centres unmarked),,MTCC183,,MIC,> 100 µg/mL
CN(C)c1ccc(-c2c(C(N)=S)c(N)n(N)c(=O)c2C#N)cc1,well diffusion,ATCC10231,500 µg/mL,inhibition zone,17 mm
CC(C)NCC(COc1cccc2ccccc12)OC(=O)C=Cc1ccc(O)c(O)c1 (centres unmarked),broth dilution,SC5314,,MIC,16 µg/mL
Cc1nn(-c2ccccc2)c2c1C(c1c[nH]c3ccccc13)N(C(=O)c1ccncc1)N2 (centres unmarked),,MTCC183,,MIC,32 µg/mL
N#Cc1c(-c2ccc(Cl)cc2Cl)c(C(N)=O)c(N)n(N)c1=O,well diffusion,ATCC10231,500 µg/mL,inhibition zone,9 mm
COc1cc(Cc2cnc(N)nc2N)cc(OC)c1OC,broth dilution,SC5314,,MIC,64 µg/mL
